In ChEMBL document CHEMBL2331413, “Novel in vivo active anti-malarials based on a hydroxy-ethyl-amine scaffold” (Bioorg Med Chem Lett, 2013):
Calls of active or inactive are those of the source. No cut-off for these calls is given here.

Tests used:
[1] = test system: Plasmodium berghei; assay: Antimalarial activity against GFP-transfected Plasmodium berghei ANKA in mouse blood assessed as inhibition of schizont maturation compound incubated for 16 hrs followed by 8 hrs of [3H]hypoxanthine incorporation; assay type: functional, organism-based
[2] = Metabolic stability in mouse liver microsomes; assay type: ADME, Microsome; details: read-out: Stability
Method in brief: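 In vitro metabolic stability was measured with a mouse liver microsomal preparation and expressed as intrinsic clearance in µl/(min mg).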

[3] = test system: Plasmodium falciparum; assay: Antimalarial activity against chloroquine-sensitive Plasmodium falciparum NF54 infected in RBC after 24 hrs by [3H]hypoxanthine incorporation assay in presence of 0.5 % albumax; assay type: functional, organism-based
[4] = test system: Plasmodium falciparum; assay: Antimalarial activity against chloroquine-sensitive Plasmodium falciparum NF54 infected in RBC after 72 hrs by [3H]hypoxanthine incorporation assay in presence of 0.5 % albumax; assay type: functional, organism-based
[5] = test system: Plasmodium falciparum; assay: Antimalarial activity against chloroquine-sensitive Plasmodium falciparum NF54 infected in RBC after 48 hrs by [3H]hypoxanthine incorporation assay in presence of 0.5 % albumax; assay type: functional, organism-based
[6] = test system: Plasmodium falciparum; assay: Antimalarial activity against chloroquine-resistant Plasmodium falciparum K1 infected in RBC by [3H]hypoxanthine incorporation assay in presence of 50 % serum; assay type: functional, organism-based
[7] = test system: Plasmodium berghei; assay: Antimalarial activity against GFP-transfected Plasmodium berghei ANKA in mouse blood assessed as inhibition of schizont maturation after 72 hrs by [3H]hypoxanthine incorporation assay; assay type: functional, organism-based
[8] = test system: Plasmodium falciparum; assay: Antimalarial activity against chloroquine-resistant Plasmodium falciparum K1 infected in RBC by [3H]hypoxanthine incorporation assay in presence of 0.5 % albumax; assay type: functional, organism-based
[9] = test system: Plasmodium falciparum; assay: Antimalarial activity against chloroquine-sensitive Plasmodium falciparum NF54 infected in RBC after 72 hrs by [3H]hypoxanthine incorporation assay in presence of 50 % serum; assay type: functional, organism-based
[10] = test system: Plasmodium berghei; assay: Antimalarial activity against GFP-transfected Plasmodium berghei ANKA in mouse blood assessed as inhibition of schizont maturation after 48 hrs by [3H]hypoxanthine incorporation assay relative to control; assay type: functional, organism-based
[11] = test system: Plasmodium berghei; assay: Antimalarial activity against GFP-transfected Plasmodium berghei ANKA infected in mouse assessed as increase in host survival time at 100 mg/kg, po administered as single dose […]; assay type: functional
Method in brief: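 P. berghei-infected mouse model; a single oral dose of 100 mg/kg. Parasitemia was expressed relative to untreated control animals. Mean survival time in days was compared with that of untreated mice.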

[12] = test system: Plasmodium berghei; assay: Antimalarial activity against GFP-transfected Plasmodium berghei ANKA infected in mouse assessed as reduction in parasitemia at 100 mg/kg, po administered as single dose measured after 72 hrs by flow cytometry; assay type: functional; parameters: scale not given: the % may be the effect or the level left

Compound | IC50 [1] [nM] | microsomal CLint [2] [µL/min/mg] | IC50 [3] [nM] | IC50 [4] [nM] | IC50 [5] [nM] | IC50 [6] [nM] | Activity [7] | IC50 [8] [nM] | IC50 [9] [nM] | Activity [10] | Survival [11] [days] | Activity [12] [%]
CCCN(CCC)Cc1cc(C2CCC(NC[C@@H](O)[C@H](Cc3ccccc3)NC(=O)c3ccc(N4CCN(C)CC4)cc3)CC2)ccc1O (some centres undefined) | 143 | 74 | 20 | 19 | 19 | – | – | – | – | – | – | –
C[C@@H](NC[C@@H](O)[C@H](Cc1ccccc1)NC(=O)c1ccc(Nc2ccncc2)cc1)c1ccccc1 | 307 | 112 | 169 | 20 | 26 | 48 | Active | 27 | 36 | Active | – | –
Cc1cc(Nc2ccc(C(=O)N[C@@H](Cc3ccccc3)[C@H](O)CN[C@H](C)c3ccccc3)cc2)cc(C)n1 | 329 | – | 198 | 8.7 | 11 | 20 | Active | 9 | 23 | Active | – | –
Cc1cc(Nc2ccc(C(=O)N[C@@H](Cc3ccccc3)[C@H](O)CN[C@H](C)c3ccccc3)cc2)ccn1 | 228 | 69 | 173 | 9.8 | – | 26 | Active | 16 | 29 | Active | 3 | 33
C[C@@H](NC[C@@H](O)[C@H](Cc1ccccc1)NC(=O)c1ccc(N(C)c2ccncc2)cc1)c1ccccc1 | > 500 | 180 | 249 | 21 | 27 | 42 | Active | 38 | 35 | Active | – | –
C[C@@H](NC[C@@H](O)[C@H](Cc1ccccc1)NC(=O)c1ccc(N2CCN(C)CC2)cc1)c1ccccc1 | > 500 | 80 | > 500 | 8.7 | – | 32 | – | 19 | 8.5 | – | – | –
CCCN(CCC)Cc1cc(CNC[C@@H](O)[C@H](Cc2ccccc2)NC(=O)c2ccc(N3CCN(C)CC3)cc2)ccc1O | 140 | 90 | 69 | 65 | 50 | 9.5 | – | 13 | 42 | – | 7 | 87
CCCN(CCC)C(=O)c1cccc(C(=O)N[C@@H](Cc2ccccc2)[C@H](O)CN[C@H](C)c2ccccc2)c1 | > 500 | > 1250 | > 500 | 2 | < 3.1 | – | – | – | 10 | – | – | –
C[C@@H](NC[C@@H](O)[C@H](Cc1ccccc1)NC(=O)c1ccc(Nc2ccc(CN3CCCCC3)c(O)c2)cc1)c1ccccc1 | 172 | 415 | 25 | 3.6 | < 7.8 | – | – | – | 3.3 | – | – | –
